High-throughput results (PubChem)
HCV NS3 hel inh: inhibitors of Hepatitis C virus NS3 helicase. NS3 helicase DNA unwinding, Cy5 molecular beacon fluorescence. inhibition, % at 10.9 µM. 290,000 tested, 0.56% active. AID 1800;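 active means inhibition above the mean of all tested compounds plus 3 SD, set per campaign, cut at about 35% in these data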;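 further: 0% = DMSO wells and 100% = thioflavine S control wells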
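assay system = NS3 helicase fragment of HCV | buffer or medium = MOPS pH 6.5, MgCl2, DTT, Tween20, BSA | timing = 60 min unwinding reaction at 25 °C after ATP addition | signal = Cy5 beacon fluorescence read at start and 1 h | read-out basis = % inhibition of unwinding | control set = low DMSO, high thioflavine S at 110 µM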
ZTA DNA inh: counter-screen for EBNA-1 inhibitors: inhibitors of Epstein-Barr virus ZTA | ZTA-DNA binding, fluorescence polarization | inhibition, % at 11 µM | 320,000 tested, 0.15% active | AID 2234; in the data active means inhibition above about 33%
Target sequence (P03206 whole entry, looked up): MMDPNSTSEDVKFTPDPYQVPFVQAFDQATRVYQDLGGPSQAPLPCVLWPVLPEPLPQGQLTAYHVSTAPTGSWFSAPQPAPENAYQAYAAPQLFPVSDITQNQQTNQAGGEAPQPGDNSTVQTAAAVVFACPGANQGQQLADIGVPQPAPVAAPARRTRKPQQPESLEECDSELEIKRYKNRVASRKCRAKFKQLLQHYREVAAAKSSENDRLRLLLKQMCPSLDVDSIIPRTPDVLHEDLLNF
core dimer inh: blocks dimerization of HCV core protein; TR-FRET GST/Flag-core106 dimerization, 1536-well; inhibition, % at 5 µM; 300,000 tested, 0.33% active; AID 1899;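 active means inhibition above the mean of all tested compounds plus 3 SD, set per screening campaign, cut at about 45% in these data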
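Assay system: Tagged HCV core106 pair (GST and Flag) | Buffer or medium: KF-containing HEPES buffer, pH 7.45, DTT, CHAPS, BSA | Also added: Eu donor and XL665 acceptor anti-tag antibodies | Dosing: One concentration, 5 µM, in 0.5% DMSO | Timing: 4 h at 22.5 °C | Technique: TR-FRET 671 and 617 nm emission | Repeats: Singlicate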
M18AAP inhibitor: PfM18AAP enzyme inhibition; recombinant PfM18AAP, H-Glu-NHMec fluorogenic cleavage; 290,000 tested, 1.2% active; inhibition, % at 7.35 µM; AID 1822;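 active means inhibition above the campaign mean inhibition over all tested compounds plus 3 SD, cut at about 28% in these data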;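 further: 0% = plate median of test compound wells and 100% = 2 mM ZnCl2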
EBNA-1 inh: blocks EBNA-1 binding to DNA. inhibition, % at 14.8 µM. AID 1950. EBNA-1 DNA binding, fluorescence polarization. 300,000 tested, 0.34% active; in the data active means inhibition above about 28%
ALR inh: inhibitors of human sulfhydryl oxidase ALR. AID 485317. 290,000 tested, 3.8% active. purified ALR, DTT oxidation, H2O2 HRP-luminol luminescence. inhibition, % (no concentration beside the values). P55789;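 active means mean replicate inhibition above about 79%, with every replicate also reaching it, limit read from the data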
Target sequence (P55789 whole entry, looked up): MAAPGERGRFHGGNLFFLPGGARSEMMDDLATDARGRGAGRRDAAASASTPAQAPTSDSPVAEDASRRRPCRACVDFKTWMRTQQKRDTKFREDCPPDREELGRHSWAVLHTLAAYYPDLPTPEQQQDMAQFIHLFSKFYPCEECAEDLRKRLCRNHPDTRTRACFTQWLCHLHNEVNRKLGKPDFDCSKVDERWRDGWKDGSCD
* marks the source's active call; other numbers are inactive results; . = no result given. A selection: hits, their analogues and other compounds. The true share with any hit is near 5.2%.

SMILES | HCV NS3 hel inh | ZTA DNA inh | core dimer inh | M18AAP inhibitor | EBNA-1 inh | ALR inh
Cc1ccc(CN2C(=O)C3CCCN3c3ccc(S(=O)(=O)N4CCOCC4)cc32)cc1 (stereo not given) | -0.8 | -7.1 | 47.7* | 1.2 | -4.0 | -11.3
COc1ccc(N2C(=O)C(Cl)=C(Nc3ccccc3O)C2=O)cc1 | 4.5 | 2.7 | -6.1 | 28.9* | -6.2 | -5.3
CC(C)c1ccc(NC2CCCN(C(=O)CSc3nncn3C)C2)cc1 (stereo not given) | -3.4 | -1.4 | 9.3 | -3.8 | 4.3 | 90.8*
CCc1ccc(CNC(=O)CCC(=O)N2Cc3cccc(OC)c3Oc3ncccc32)cc1 | 14.1 | 7.5 | 3.4 | 5.9 | 3.3 | -2.8
COCCSc1ccccc1C(=O)N1CCN(c2ccccc2)CC1 | 4.0 | -8.4 | 1.1 | 1.3 | 4.0 | 87.2*
Cc1ccccc1CSCCNC(=O)CSCc1ccc([N+](=O)[O-])cc1 | -6.1 | -0.4 | 3.6 | -0.1 | 1.2 | 98.6*
COc1ccc(/C=C/C(=O)NC2CCCCCCC2)cc1S(=O)(=O)N1CCOCC1 | -7.3 | 2.5 | 7.1 | -16.0 | -0.5 | 3.4
CCOC(=O)c1c(/N=C/C2=C(O)CCCC2=O)sc(C)c1C | 0.2 | -11.6 | -7.3 | 23.7 | -7.8 | 36.2
CNc1ccccc1C(=O)OC | . | -6.3 | 2.3 | . | 2.5 | .
CC1(C)CC(O)C(C(O)c2cccc([N+](=O)[O-])c2)C(C)(C)N1 (stereo not given) | 5.2 | -0.1 | -3.1 | -13.2 | 0.9 | -8.1
Cc1cc2cc3c(cc2nc1SCC(=O)O)CCC3 | 4.0 | -2.6 | 10.9 | 5.8 | -0.7 | 97.5*
CCOc1ccc(C(=O)/C=C/c2ccc(OC)c(OC)c2)cc1 | -6.3 | 15.1 | 5.7 | 2.0 | 5.9 | 97.2*
CCS(=O)(=O)NC(C)C(c1cccs1)N1CCN(c2ccc(OC)cc2)CC1 (stereo not given) | -3.5 | -13.0 | 2.8 | 5.2 | -17.8 | 99.1*
Cc1ccc(C2C(C(=O)c3ccco3)=C(O)C(=O)N2c2ncccn2)cc1 (stereo not given) | 8.7 | 15.7 | 3.5 | 0.2 | 4.6 | 13.9
CC1Cc2nc(SCC(=O)Nc3ccc4c(c3)OCO4)n(Cc3ccccc3)c(=O)c2S1 (stereo not given) | 2.8 | -15.7 | 2.0 | -0.4 | 0.4 | -9.5
Fc1cccc(Cl)c1-c1nnc2ccc3ccccc3n12 | -0.1 | 4.1 | 2.2 | -5.2 | 5.8 | 98.3*
CCOc1ccc(CSC(=N)N)cc1 | 1.0 | 9.2 | -0.1 | 4.7 | 6.5 | 98.1*
O=C(Nc1ccc(N2CCOCC2)cc1)Nc1ccc2nsnc2c1 | 1.5 | 6.7 | -15.8 | -4.6 | 3.0 | 86.5*
Nc1cc(C(=O)N2CCN(c3ccc([N+](=O)[O-])cc3)CC2)ccc1N1CC2CC(C1)c1cccc(=O)n1C2 (stereo not given) | -8.4 | 6.0 | 15.8 | 3.4 | 8.3 | -5.9
C=CCOc1ccc(C2C(C#N)=C(N)N(N(C)C)C3=C2C(=O)CCC3)cc1 (stereo not given) | 1.5 | 1.8 | -1.4 | 1.8 | 0.8 | -22.9
COc1ccc(NC2CCCN(C(=O)CCN3CCOCC3)C2)cc1 (stereo not given) | 6.9 | -21.3 | -7.7 | 16.1 | -6.7 | 98.7*
O=C1OCCC1Sc1nc2cc(Cl)ccc2s1 (stereo not given) | 5.0 | -4.5 | -4.6 | -4.7 | 2.6 | -2.7
COc1ccc(NC(=O)CSCC(=O)Nc2ccccc2C(=O)N2CCCCC2)cc1 | . | 6.2 | . | . | . | -6.2
CCN(CC)c1ccc([C@H]2[C@@H]3CCCC[C@]3(O)CCN2CC(=O)NCc2ccco2)cc1 | -8.5 | -8.1 | -2.5 | 22.9 | 4.0 | 99.0*
Nc1nc(SCc2ccc(F)cc2)ns1 | -5.2 | 9.8 | 0.2 | 7.2 | -5.1 | 98.1*
SMILES | HCV NS3 hel inh | ZTA DNA inh | core dimer inh | M18AAP inhibitor | EBNA-1 inh | ALR inh
CN(C)c1ccc(C(c2nnnn2C(C)(C)C)N2CCN(C(=O)c3ccco3)CC2)cc1 (stereo not given) | 2.9 | -7.5 | 10.7 | 20.2 | -5.3 | 90.3*
Cc1ccc(C(=O)Nc2ccc(N3CCOCC3)nc2N2CCOCC2)cc1 | -14.8 | 7.5 | 0.8 | 28.4* | 0.3 | -21.4
Cc1ccc(CN2C(=O)C3CCCN3c3ncccc32)cc1 (stereo not given) | -12.1 | 0.3 | 9.3 | 2.9 | 13.2 | 3.1
CCOC(=O)CCCc1c[nH]c2ccccc12 | 4.0 | 5.0 | -1.4 | 6.3 | -11.9 | 2.3
CC1(C)CC(=O)C=C(c2cccc(Cl)c2O)C1 | . | -3.9 | . | . | . | 96.0*
Cc1ccc(C(C(=O)NCC2CCCO2)N(C(=O)c2snc(C(N)=O)c2N)c2ccc(C)c(C)c2)o1 (stereo not given) | -4.6 | 7.2 | 6.8 | -5.4 | -1.3 | -6.1
Oc1ccc(Br)cc1/C=N/N1CCCCC1 | 14.9 | -17.1 | -2.6 | 2.1 | 1.5 | 5.3
Cc1noc(C)c1NC(=O)N(C)C[C@H]1Oc2ccc(NC(=O)NC3CCCCC3)cc2C(=O)N([C@H](C)CO)C[C@@H]1C | . | . | . | . | . | 4.2
COC(=O)/C=C/S(=O)(=O)c1ccc(NC(C)=O)cc1 | -0.4 | -7.7 | 2.9 | -94.2 | -0.7 | 98.3*
O=C(Nc1ncn[nH]1)c1cc([N+](=O)[O-])ccc1Cl | 10.9 | -8.5 | -7.8 | 30.0* | -3.1 | 12.0
Cn1c(N)c(-c2ccccc2)c2ccc([N+](=O)[O-])cc2c1=O | 4.2 | -10.6 | -23.0 | 1.6 | -14.9 | 49.0
CCCC(=O)Nc1cc(S(=O)(=O)N(CC)CC)ccc1Cl | 21.8 | -4.3 | 4.1 | -6.3 | -1.6 | 98.0*
CCN(CC)CCNC(=O)c1cc(Br)c(N)cc1OC | . | 16.7 | 10.3 | . | -1.9 | -18.8
CCN(CC)c1ccc(NC(=O)COC(=O)COc2ccccc2[N+](=O)[O-])cc1 | 3.0 | 9.4 | -7.4 | -3.6 | 7.2 | 99.4*
CCCCN(C)CCCNC(=O)c1cccc(N2CCCC2=O)c1 | 4.1 | 1.2 | -1.5 | -18.1 | -1.9 | -3.7
CCn1c(CCc2nc3ccccc3[nH]2)n[nH]c1=S | 4.0 | 4.9 | 1.4 | 16.8 | 2.2 | 12.0
COc1cc(C(=O)NS(=O)(=O)c2ccccc2C)ccc1Cc1cn(C)c2ccc(NC(=O)OC3CCCC3)cc12 | 7.4 | 8.8 | -132.2 | 1.8 | 9.1 | 97.3*
N#Cc1c(SCC(=O)Nc2cccc(C(F)(F)F)c2)sc2c(O)cc(=O)[nH]c12 | 6.4 | -6.5 | 24.6 | 7.3 | -10.8 | 99.4*
CCOc1ccccc1NC(=S)Nc1ccc(S(N)(=O)=O)cc1 | 2.0 | 4.6 | 3.8 | 8.8 | -5.9 | 1.6
COc1cc(C=NNc2ccc(S(=O)(=O)Nc3ccccc3C(=O)O)cc2[N+](=O)[O-])ccc1O | . | . | . | . | . | 99.3*
Cc1cccc(C(=O)N=c2c(C#N)cc3c(=O)n4cccc(C)c4nc3n2Cc2ccco2)c1 | 16.6 | -4.7 | 59.7* | -34.9 | 4.1 | .
Cc1cc2[nH]c(=O)c(=O)[nH]c2cc1S(=O)(=O)Nc1cccc(F)c1 | 4.7 | 7.8 | -3.2 | 5.8 | -11.0 | -2.7
CCN1CCN(CCC2Oc3cc([N+](=O)[O-])ccc3NC2=O)CC1 (stereo not given) | 19.4 | 1.9 | 4.1 | -7.5 | -4.9 | 3.2
COc1ccc(Br)cc1CSC(=N)N | 2.7 | 9.3 | 1.0 | 5.1 | 4.3 | 98.6*
O=C(CSc1nnc(NC(=O)c2ccccc2Cl)s1)Nc1ccc2c(c1)oc1ccccc12 | -1.1 | 13.6 | 49.2* | -3.7 | 18.2 | -3.4
CC1(C)OC(=O)C(=NNc2ccc(O)cc2)C(=O)O1 | 2.7 | 11.3 | -3.1 | 9.5 | -1.4 | 99.3*
